Publication PMC6198128 (Redox Biology, 2018)

Tests used:
HL-60 cells [1] = format: cell-based, human; conditions: HL-60, 24 and 48 h, p < 0.05; DOX 2 µM, OXA 2.5 µM
[2] = tested on: SCC-9 (human oral squamous cell carcinoma); test: Alamar blue cytotoxicity assay, SCC-9; format: cell-based
[3] = tested on: HL-60 (human promyelocytic leukemia); test: Alamar blue cytotoxicity assay, HL-60; format: cell-based
[4] = tested on: K-562 (human chronic myelogenous leukemia); test: Alamar blue cytotoxicity assay, K-562; format: cell-based
[5] = Time-dependent 31P{1H} NMR stability in DMSO solution; format: physicochemical
[6] = tested on: HepG2 (human hepatocellular carcinoma); test: Alamar blue cytotoxicity assay, HepG2; format: cell-based
HL-60 cells [7] = test: Mitochondrial transmembrane potential; format: cell-based, human; conditions: HL-60, rhodamine 123, 24 h, p < 0.05; DOX 2 µM, OXA 2.5 µM
In short: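 HL-60 cells were grown in RPMI-1640 with 10% FBS, 2 mM L-glutamine and 50 µg/mL gentamycin at 37 °C, 5% CO2. After treatment, cells were loaded with rhodamine 123 (5 µg/mL) for 15 min at 37 °C in the dark and washed in saline.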

HL-60 cells [8] = test: Internucleosomal DNA fragmentation and cell cycle distribution; format: cell-based, human
In short: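 After 24 or 48 h treatment, HL-60 cells were permeabilized and stained with propidium iodide, and DNA content was measured by flow cytometry. 10^4 events were recorded per sample with debris excluded. Sub-G0/G1 was taken as internucleosomal DNA fragmentation, alongside G0/G1, S and G2/M fractions. Doxorubicin and oxaliplatin were positive controls; ANOVA with Student–Newman–Keuls test.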

[9] = tested on: HCT116 (human colon carcinoma); test: Alamar blue cytotoxicity assay, HCT116; format: cell-based
HL-60 cells [10] = test: Morphological analysis; format: cell-based, human; conditions: 24 and 48 h, DOX 2 µM, OXA 2.5 µM
In short: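 HL-60 cells were treated for 24 and 48 h, then stained with May-Grunwald-Giemsa and examined by light microscopy. In parallel, forward and side light scatter were quantified by flow cytometry, recording 10^4 events per sample with debris excluded. Vehicle was the negative control, with doxorubicin and oxaliplatin as positive controls.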

ROS in HL-60 cells = test: Intracellular reactive oxygen species levels; format: cell-based, human; conditions: HL-60, DCFH-DA, 1 h
In short: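 Intracellular ROS in HL-60 cells was measured with 2′,7′-dichlorofluorescin diacetate after 1 and 3 h exposure to test compound. Fluorescence was read by flow cytometry, recording 10^4 events per sample with cellular debris omitted. Vehicle served as negative control; results are mean ± S.E.M., compared by ANOVA and Student–Newman–Keuls test.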

[11] = tested on: HSC-3 (human oral squamous cell carcinoma); test: Alamar blue cytotoxicity assay, HSC-3; format: cell-based
[12] = tested on: MCF-7 (human breast carcinoma); test: Alamar blue cytotoxicity assay, MCF-7; format: cell-based
B16-F10 (mouse melanoma) = test: Alamar blue cytotoxicity assay, B16-F10; format: cell-based
[13] = tested on: PBMC (human peripheral blood mononuclear cells); test: Alamar blue cytotoxicity assay, PBMC; format: cell-based; conditions: read-out: IC50 in µM; PBMC non-cancer cells, alamar blue, 72 h
calf thymus DNA (ctDNA) = test: DNA intercalation assay; format: binding; conditions: cell-free, 15 µg/mL ctDNA, 1.5 µM ethidium bromide; complex 5, 10 and 20 µM; doxorubicin 10 µM
In short: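 Ethidium bromide displacement from calf thymus DNA in saline: 15 µg/mL ctDNA, 1.5 µM ethidium bromide, test compound at 5, 10 and 20 µM. Vehicle (0.1% DMSO) was the negative control and doxorubicin (10 µM) the positive control. Fluorescence was read at excitation 320 nm and emission 600 nm. Lower fluorescence was taken as intercalation.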

[14] = HL-60, 1 µM, 24 h of incubation
[15] = HL-60, 1 µM, 48 h of incubation
[16] = HL-60, 2 µM, 24 h of incubation
[17] = HL-60, 2 µM, 48 h of incubation
[18] = HL-60, 4 µM, 24 h of incubation
[19] = HL-60, 4 µM, 48 h of incubation

cis-[PtCl(PIP-OH)(PPh3)2]PF6 [CPP]
apoptotic cells (annexin V-FITC/PI) (HL-60 cells [1]): increasing in apoptotic cells with more pronounced effect after 48 h | more potent than PIP-OH ([2]; SCC-9, ratio of IC50): 3.8 fold | more potent than piplartine ([2]; SCC-9, ratio of IC50): 2.7 fold | IC50 ([2]; read-out: IC50 in µM, SCC-9, alamar blue, 72 h): 6.2 µM | more potent than PIP-OH ([3]; HL-60, ratio of IC50): 4.5 fold | more potent than piplartine ([3]; HL-60, ratio of IC50): 7.4 fold | IC50 ([3]; read-out: IC50 in µM, HL-60, alamar blue, 72 h): 1.9 µM | more potent than PIP-OH ([4]; K-562, ratio of IC50): 21.1 fold | more potent than piplartine ([4]; K-562, ratio of IC50): 16.9 fold | IC50 ([4]; read-out: IC50 in µM, K-562, alamar blue, 72 h): 1.1 µM | stability in solution (31P{1H} NMR) ([5]; after 1 h of incubation): significant dissociation of PIP-OH ligand from the metal complex | stability in solution (31P{1H} NMR) ([5]; after 48 h): most the PIP-OH was dissociated from the metal complex | more potent than piplartine ([6]; HepG2, ratio of IC50): 1.4 fold | IC50 ([6]; read-out: IC50 in µM, HepG2, alamar blue, 72 h): 4.4 µM | mitochondrial transmembrane potential (HL-60 cells [7]): induced loss of the mitochondrial transmembrane potential | DNA content (%) G0/G1 (HL-60 cells [8]; [14]): 32.0 ± 5.4 % | DNA content (%) G2/M (HL-60 cells [8]; [14]): 13.2 ± 2.9% | DNA content (%) S (HL-60 cells [8]; [14]): 10.5 ± 1.8% | DNA content (%) Sub-G0/G1 (HL-60 cells [8]; [14]): 25.0 ± 1.6 % | DNA content (%) G0/G1 (HL-60 cells [8]; [15]): 49.7 ± 2.2% | DNA content (%) G2/M (HL-60 cells [8]; [15]): 14.5 ± 0.9% | DNA content (%) S (HL-60 cells [8]; [15]): 12.3 ± 1.6% | DNA content (%) Sub-G0/G1 (HL-60 cells [8]; [15]): 19.8 ± 1.4 % | DNA content (%) G0/G1 (HL-60 cells [8]; [16]): 34.3 ± 2.9 % | DNA content (%) G2/M (HL-60 cells [8]; [16]): 15.0 ± 2.5% | DNA content (%) S (HL-60 cells [8]; [16]): 10.3 ± 1.1% | DNA content (%) Sub-G0/G1 (HL-60 cells [8]; [16]): 29.2 ± 0.9 % | DNA content (%) G0/G1 (HL-60 cells [8]; [17]): 48.5 ± 3.1% | DNA content (%) G2/M (HL-60 cells [8]; [17]): 14.1 ± 1.5% | DNA content (%) S (HL-60 cells [8]; [17]): 14.3 ± 0.8% | DNA content (%) Sub-G0/G1 (HL-60 cells [8]; [17]): 25.8 ± 3.8 % | DNA content (%) G0/G1 (HL-60 cells [8]; [18]): 26.7 ± 4.6 % | DNA content (%) G2/M (HL-60 cells [8]; [18]): 15.3 ± 2.6% | DNA content (%) S (HL-60 cells [8]; [18]): 10.1 ± 1.4% | DNA content (%) Sub-G0/G1 (HL-60 cells [8]; [18]): 26.2 ± 4.1 % | DNA content (%) G0/G1 (HL-60 cells [8]; [19]): 41.9 ± 8.6% | DNA content (%) G2/M (HL-60 cells [8]; [19]): 12.8 ± 2.8% | DNA content (%) S (HL-60 cells [8]; [19]): 8.0 ± 2.0 % | DNA content (%) Sub-G0/G1 (HL-60 cells [8]; [19]): 27.3 ± 7.0 % | more potent than PIP-OH ([9]; HCT116, ratio of IC50): 2.4 fold | more potent than piplartine ([9]; HCT116, ratio of IC50): 1.1 fold | IC50 ([9]; read-out: IC50 in µM, HCT116, alamar blue, 72 h): 4.8 µM | cell morphology (HL-60 cells [10]; HL-60, May-Grunwald-Giemsa): reduction in the cell volume, chromatin condensation and fragmentation of the nuclei | forward light scatter (FSC) (HL-60 cells [10]; HL-60, flow cytometry): decrease in FSC | side scatter (SCC) (HL-60 cells [10]; HL-60, flow cytometry): transient increase in SCC | ROS levels (ROS in HL-60 cells): caused increasing in the ROS levels | more potent than PIP-OH ([11]; HSC-3, ratio of IC50): 1.7 fold | more potent than piplartine ([11]; HSC-3, ratio of IC50): 14.1 fold | IC50 ([11]; read-out: IC50 in µM, HSC-3, alamar blue, 72 h): 1 µM | more potent than PIP-OH ([12]; MCF-7, ratio of IC50): 3.6 fold | more potent than piplartine ([12]; MCF-7, ratio of IC50): 1.5 fold | IC50 ([12]; read-out: IC50 in µM, MCF-7, alamar blue, 72 h): 6.8 µM | more potent than PIP-OH (B16-F10 (mouse melanoma); B16-F10, ratio of IC50): 56.9 fold | more potent than piplartine (B16-F10 (mouse melanoma); B16-F10, ratio of IC50): 9.6 fold | IC50 (B16-F10 (mouse melanoma); read-out: IC50 in µM, B16-F10, alamar blue, 72 h): 1.1 µM | IC50 [13]: 10.3 µM | ethidium bromide fluorescence (displacement from ctDNA) (calf thymus DNA (ctDNA)): did not reduce the ethidium bromide fluorescence
